Measurements taken from ChEMBL document CHEMBL3414437, “Synthesis of CDDO-amino acid-nitric oxide donor trihybrids as potential antitumor agents against both drug-sensitive and drug-resistant colon cancer” (J Med Chem, 2015).
Calls of active or inactive are those of the source. No cut-off for these calls is given here.

How the values were obtained:
HCT-8 [1] = assay: Antitumor activity against FU-resistant human HCT8 cells xenografted in nude BALB/c mouse assessed as reduction in tumor volume at 17.8 to 35.7 umol/kg administered as via oral gavage daily for 21 days; format: functional
How it was run: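 Male BALB/c nude mice, 6–8 weeks old, inoculated s.c. in the right flank with HCT-8/5-FU cells (2 × 10^6). Once tumors reached 180–200 mm3 (days 9–11), mice were randomized (n = 8) to daily oral gavage for 21 days in cremophor-EL/DMSO/PBS (1:1:8). Tumor volume = W2(L/2), caliper-measured every other day, blinded; tumors weighed at end.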

Mus musculus [2] = assay: Toxicity in nude BALB/c mouse xenografted with FU-resistant human HCT8 cells assessed as body weight level at 17.8 umol/kg administered as via oral gavage daily for 21 days (reference value: 22.3 +/- 1.9 g); format: organism-based, HCT-8; conditions: in vivo, 504 h
How it was run: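 Male BALB/c nude mice, 6-8 weeks old, inoculated s.c. in right flank with HCT-8/5-FU cells (2 × 10^6/mouse). Once tumors reached 180-200 mm3 (9-11 days post-implantation), mice were randomized and dosed by gavage daily for 21 consecutive days in cremophor-EL/DMSO/PBS (1:1:8) (vehicle alone 0.2 mL). Body weights recorded on day 1 and day 21. Organ size, color and weights were inspected for liver, kidney, lung and heart. n = 8 per group; mean ± SD.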

Mus musculus [3] = assay: Toxicity in nude BALB/c mouse xenografted with FU-resistant human HCT8 cells assessed as abnormal color changes in liver at 17.8 to 35.7 umol/kg administered as via oral gavage daily for 21 days; format: organism-based, HCT-8; conditions: in vivo, 504 h
How it was run: (§1)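 Male BALB/c nude mice aged 6-8 weeks, implanted s.c. in the right flank with HCT-8/5-FU cells (2 × 10^6). Once tumors reached 180-200 mm3 (days 9-11), randomized to daily gavage for 21 days in cremophor-EL/DMSO/PBS (1:1:8), 0.2 mL. At the end, liver, kidney, lung and heart checked for size, colour and weight. n = 8 per group.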

Mus musculus [4] = assay: Toxicity in nude BALB/c mouse xenografted with FU-resistant human HCT8 cells assessed as abnormal size changes in liver at 17.8 to 35.7 umol/kg administered as via oral gavage daily for 21 days; format: organism-based, HCT-8; conditions: in vivo, 504 h; how it was run: as §1
[5] = molecular target: Multidrug resistance-associated protein 1 (Homo sapiens, UniProt P33527); assay: Induction of nitrosylation of MRP1 protein in FU-resistant human HCT8 cells at 0.25 to 1 uM incubated for 24 hrs by Western blotting method; format: cell-based; conditions: hct-8, 24 h
Sequence of Multidrug resistance-associated protein 1 (P33527 whole entry): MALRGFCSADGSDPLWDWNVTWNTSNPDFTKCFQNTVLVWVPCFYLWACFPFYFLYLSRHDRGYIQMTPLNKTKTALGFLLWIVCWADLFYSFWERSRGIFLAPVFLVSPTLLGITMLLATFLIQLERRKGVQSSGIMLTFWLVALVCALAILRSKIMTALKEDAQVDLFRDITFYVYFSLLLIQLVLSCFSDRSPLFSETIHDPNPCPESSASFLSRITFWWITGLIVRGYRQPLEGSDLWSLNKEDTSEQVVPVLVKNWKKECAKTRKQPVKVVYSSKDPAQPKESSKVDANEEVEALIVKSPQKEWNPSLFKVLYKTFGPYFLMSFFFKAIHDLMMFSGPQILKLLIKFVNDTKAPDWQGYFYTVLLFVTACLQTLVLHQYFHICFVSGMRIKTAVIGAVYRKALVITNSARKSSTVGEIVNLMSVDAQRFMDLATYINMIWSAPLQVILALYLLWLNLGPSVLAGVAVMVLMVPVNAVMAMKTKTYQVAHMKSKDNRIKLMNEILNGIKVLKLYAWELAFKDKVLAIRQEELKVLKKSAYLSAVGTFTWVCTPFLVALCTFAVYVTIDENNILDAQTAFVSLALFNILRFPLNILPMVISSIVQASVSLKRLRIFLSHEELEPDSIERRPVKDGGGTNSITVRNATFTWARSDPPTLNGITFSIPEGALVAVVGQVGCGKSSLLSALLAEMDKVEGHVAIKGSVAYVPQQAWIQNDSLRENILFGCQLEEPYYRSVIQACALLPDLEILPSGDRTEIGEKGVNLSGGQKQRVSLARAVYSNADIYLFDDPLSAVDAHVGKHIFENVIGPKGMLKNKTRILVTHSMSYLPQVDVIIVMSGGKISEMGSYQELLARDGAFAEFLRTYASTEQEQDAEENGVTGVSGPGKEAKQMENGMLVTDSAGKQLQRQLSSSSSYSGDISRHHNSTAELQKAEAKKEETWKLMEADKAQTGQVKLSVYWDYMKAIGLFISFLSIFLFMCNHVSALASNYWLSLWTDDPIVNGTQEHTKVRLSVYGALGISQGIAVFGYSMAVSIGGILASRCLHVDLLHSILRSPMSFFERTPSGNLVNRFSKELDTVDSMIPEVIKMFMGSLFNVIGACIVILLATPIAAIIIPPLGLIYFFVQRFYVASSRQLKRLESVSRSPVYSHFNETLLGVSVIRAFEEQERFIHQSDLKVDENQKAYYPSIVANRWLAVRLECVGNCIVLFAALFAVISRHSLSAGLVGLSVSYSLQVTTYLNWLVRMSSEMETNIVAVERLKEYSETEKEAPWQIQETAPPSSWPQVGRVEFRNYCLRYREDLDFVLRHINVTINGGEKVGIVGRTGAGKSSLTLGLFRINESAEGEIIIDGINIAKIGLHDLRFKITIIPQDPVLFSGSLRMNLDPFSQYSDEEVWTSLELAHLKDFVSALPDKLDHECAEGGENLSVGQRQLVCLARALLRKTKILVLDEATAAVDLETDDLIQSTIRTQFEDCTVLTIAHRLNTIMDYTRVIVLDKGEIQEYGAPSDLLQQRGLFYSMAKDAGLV
How it was run: (§2)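 HCT-8/5-FU cells (1 × 10^6) treated in duplicate for 24 h with 0.25, 0.5 or 1 µM test compound or 1 µM reference, with or without PTIO. Lysates immunoprecipitated overnight at 4 °C with anti-nitrotyrosine antibody on protein G beads. Eluates blotted with specific anti-Pgp, anti-MRP1 or anti-BCRP antibodies and quantified by densitometry. Mean ± SD of three experiments.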

[6] = molecular target: T1, Broad substrate specificity ATP-binding cassette transporter ABCG2 (Homo sapiens, UniProt Q9UNQ0); assay: Induction of nitrosylation of BCRP protein in FU-resistant human HCT8 cells at 0.25 to 1 uM incubated for 24 hrs by Western blotting method; format: cell-based; conditions: hct-8, 24 h; how it was run: as §2
T1 sequence (Q9UNQ0 whole entry): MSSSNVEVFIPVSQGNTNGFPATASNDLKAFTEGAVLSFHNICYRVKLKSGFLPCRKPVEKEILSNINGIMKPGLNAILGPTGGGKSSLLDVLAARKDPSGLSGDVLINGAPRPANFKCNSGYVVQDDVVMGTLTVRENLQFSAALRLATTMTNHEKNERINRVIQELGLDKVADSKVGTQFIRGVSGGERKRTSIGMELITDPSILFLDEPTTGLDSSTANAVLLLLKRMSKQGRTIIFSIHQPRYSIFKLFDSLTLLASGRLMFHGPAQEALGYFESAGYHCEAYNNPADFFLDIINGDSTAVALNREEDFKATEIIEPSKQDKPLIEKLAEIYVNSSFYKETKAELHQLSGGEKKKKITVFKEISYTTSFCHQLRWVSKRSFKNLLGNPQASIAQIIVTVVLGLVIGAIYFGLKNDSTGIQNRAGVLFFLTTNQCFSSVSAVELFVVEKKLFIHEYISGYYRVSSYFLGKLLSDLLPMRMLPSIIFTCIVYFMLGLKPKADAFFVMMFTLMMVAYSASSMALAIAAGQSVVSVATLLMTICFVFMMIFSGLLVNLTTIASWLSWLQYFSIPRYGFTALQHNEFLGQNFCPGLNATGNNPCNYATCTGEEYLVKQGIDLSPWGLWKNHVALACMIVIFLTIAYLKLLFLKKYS

HCT-8 [7] = assay: Inhibition of ERK protein phosphorylation in FU-resistant human HCT8 cells at 0.25 to 1 uM incubated for 24 hrs by Western blotting method; format: cell-based
How it was run: (§3)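 Cells (1 x 10^6) grown 24 h in 6 cm dishes, then exposed in duplicate for 24 h to 0.25, 0.5 or 1 µM compound, with or without PTIO. Lysates (20 µg/lane) were run on 7.5% SDS-PAGE, blotted to PVDF and blocked in 5% milk. HRP secondaries with ECL detection; bands quantified by densitometry against β-actin or GAPDH. Three separate experiments, mean ± SD.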

Mus musculus [8] = assay: Toxicity in nude BALB/c mouse xenografted with FU-resistant human HCT8 cells assessed as abnormal size changes in lung at 17.8 to 35.7 umol/kg administered as via oral gavage daily for 21 days; format: organism-based, HCT-8; conditions: in vivo, 504 h; how it was run: as §1
HCT-8 [9] = assay: Antiproliferative activity against 5-FU resistant human HCT8 cells assessed as inhibition of cell proliferation at 0.125 to 0.5 uM incubated for 72 hrs after 24 hrs of pre-treatment with 0.75 uM and 1 .5 uM pepT1 substrate Gly-Sar by MTT assay; format: functional, cell-based
How it was run: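 Cells pretreated with or without Gly-Sar (0.75 or 1.5 µM) for 24 h, then given a range of compound concentrations for 72 h. Proliferation inhibition measured by MTT.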

Mus musculus [10] = assay: Toxicity in ICR mouse assessed as body weight changes at 0.60 x 10^3 to 2.38 x 10^3 umol/kg administered as single dose via oral gavage measured up to 14 days post treatment; format: organism-based; conditions: in vivo, 336 h
How it was run: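 Adult ICR mice of either sex were randomised and given a single oral gavage dose of 500, 1000, 1500 or 2000 mg/kg in cremophor-EL/DMSO/PBS (1:1:8). Survival, behaviour, water and food intake, body weight and activity were monitored for up to 14 days. Body weights were taken on days 0, 7 and 14.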

HCT-8 [11] = assay: Inhibition of ERK protein phosphorylation in FU-resistant human HCT8 cells at 1 uM incubated for 24 hrs by Western blotting method; format: cell-based; how it was run: as §3
HCT-8 [12] = assay: Inhibition of BCRP protein expression in FU-resistant human HCT8 cells at 1 uM incubated for 24 hrs by Western blotting method; format: functional, cell-based; how it was run: as §3
Mus musculus [13] = assay: Toxicity in nude BALB/c mouse xenografted with FU-resistant human HCT8 cells assessed as abnormal weight changes in kidney at 59.4 umol/kg administered as via oral gavage daily for 21 days; format: organism-based, HCT-8; conditions: in vivo, 504 h; how it was run: as §1
Mus musculus [14] = assay: Toxicity in nude BALB/c mouse xenografted with FU-resistant human HCT8 cells assessed as abnormal color changes in heart at 59.4 umol/kg administered as via oral gavage daily for 21 days; format: organism-based, HCT-8; conditions: in vivo, 504 h; how it was run: as §1

Row | Structure (SMILES) | inhibition (HCT-8 [1]) | Activity (Mus musculus [2]) | Activity (Mus musculus [3]) | Activity (Mus musculus [4]) | Activity [5] | Activity [6] | inhibition (HCT-8 [7]) | Activity (Mus musculus [8]) | inhibition (HCT-8 [9]) | Activity (Mus musculus [10]) | inhibition (HCT-8 [11]) | inhibition (HCT-8 [12]) | Activity (Mus musculus [13]) | Activity (Mus musculus [14])
1 | CC1(C)CC[C@]2(C(=O)NCC(=O)OCC#CCOc3no[n+]([O-])c3S(=O)(=O)c3ccccc3)CC[C@]3(C)[C@H](C(=O)C=C4[C@@]5(C)C=C(C#N)C(=O)C(C)(C)[C@@H]5CC[C@]43C)[C@@H]2C1 | Dose-dependent effect | 17.5 g | Non-toxic | Non-toxic | Dose-dependent effect | Dose-dependent effect | Dose-dependent effect | Non-toxic | inactive | Non-toxic |  |  |  | 
2 | COC(=O)[C@]12CCC(C)(C)C[C@H]1[C@H]1C(=O)C=C3[C@@]4(C)C=C(C#N)C(=O)C(C)(C)[C@@H]4CC[C@@]3(C)[C@]1(C)CC2 [BARDOXOLONE METHYL] |  |  |  |  |  |  |  |  |  |  | Active | inactive | Non-toxic | Non-toxic
